Results as given in ChEMBL document CHEMBL4020714, “Design, synthesis, and evaluation of curcumin derivatives as Nrf2 activators and cytoprotectors against oxidative death” (Eur J Med Chem, 2017).
Active and inactive are the calls of the source. The calls are words filed in the database; no cut-off is given here.

Tests used:
[1] = target: T1, Nuclear factor erythroid 2-related factor 2 (Homo sapiens) (UniProt Q16236); experiment: Activation of Nrf2 in human HepG2 cells assessed as cytoprotection against t-BHP-induced oxidative cell death at 5 uM incubated for 24 hrs followed by compound removal with subsequent incubation with 900 uM of t-BHP for 6 hrs by MTT assay; assay type: cell-based
T1 sequence (whole entry): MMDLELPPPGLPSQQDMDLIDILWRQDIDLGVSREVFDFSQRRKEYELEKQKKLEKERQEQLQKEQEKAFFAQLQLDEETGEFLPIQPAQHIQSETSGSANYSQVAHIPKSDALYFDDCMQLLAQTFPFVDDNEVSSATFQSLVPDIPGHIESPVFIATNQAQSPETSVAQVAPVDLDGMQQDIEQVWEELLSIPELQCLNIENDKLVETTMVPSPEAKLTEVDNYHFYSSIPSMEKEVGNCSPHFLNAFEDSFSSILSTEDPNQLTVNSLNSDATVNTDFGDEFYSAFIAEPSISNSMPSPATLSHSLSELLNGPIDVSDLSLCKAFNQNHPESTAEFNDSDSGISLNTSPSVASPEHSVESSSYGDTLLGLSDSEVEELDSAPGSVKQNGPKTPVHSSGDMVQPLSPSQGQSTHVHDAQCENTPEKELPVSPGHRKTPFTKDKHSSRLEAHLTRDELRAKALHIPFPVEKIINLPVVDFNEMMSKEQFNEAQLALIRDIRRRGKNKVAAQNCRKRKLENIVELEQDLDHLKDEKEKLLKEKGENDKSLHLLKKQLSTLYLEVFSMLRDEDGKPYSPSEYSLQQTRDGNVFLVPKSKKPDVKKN
Procedure, shortened: (§1)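 HepG2 cells (5×10^3/well) seeded and grown 24 h in 1640 medium with 10% FBS at 37 °C and 5% CO2. Compound is added for 24 h, then removed, and cells are challenged with 900 μM t-BHP for 6 h at 37 °C. MTT (0.5 mg/mL) is added for 4 h, formazan dissolved in DMSO, and absorbance read at 570 nm. Where used, inhibitors are added 1 h before compound. Mean ± SD of three independent experiments.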

HepG2 = experiment: Cytotoxicity against human HepG2 cells assessed as reduction in cell viability at 5 uM after 24 hrs by MTT assay; assay type: cell-based; settings: hepg2, 24 h
Procedure, shortened: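 MTT viability in HepG2 cells (5×10^3/well) after 24 h exposure to compound at 5 μM. Formazan dissolved in DMSO and absorbance read at 570 nm. Mean ± SD of three independent experiments.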

[2] = target: T1, Nuclear factor erythroid 2-related factor 2 (Homo sapiens); experiment: Activation of Nrf2 in human HepG2 cells assessed as cytoprotective activity against t-BHP-induced oxidative cell death at 20 uM incubated for 24 hrs followed by compound removal with subsequent incubation with 900 uM of t-BHP for 6 hrs by MTT assay; assay type: cell-based; procedure, shortened: as §1
[3] = target: T1, Nuclear factor erythroid 2-related factor 2 (Homo sapiens); experiment: Activation of Nrf2 in human HepG2 cells assessed as increase in Nrf2 expression level at 20 uM by Western blot analysis; assay type: cell-based
Procedure, shortened: (§2)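 HepG2 cells (2×10^6/well) treated at the indicated concentrations and times. Whole-cell lysates, or nuclear and cytoplasmic fractions, are prepared and quantified by BCA. Samples are run at 40 μg/lane on 12% SDS-PAGE, transferred to nitrocellulose, probed with specific antibodies and HRP secondary (1/5000), and detected by ECL. Where used, LY294002 (15 μM), SP600125 (25 μM) or DTT (400 μM) is added 1 h before compound.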

[4] = target: T1, Nuclear factor erythroid 2-related factor 2 (Homo sapiens); experiment: Activation of Nrf2 in human HepG2 cells assessed as increase in GCLM expression level at 20 uM by Western blot analysis; assay type: cell-based; procedure, shortened: as §2
[5] = target: T1, Nuclear factor erythroid 2-related factor 2 (Homo sapiens); experiment: Activation of Nrf2 in human HepG2 cells assessed as increase in GCLC expression level at 20 uM by Western blot analysis; assay type: cell-based; procedure, shortened: as §2
[6] = target: T1, Nuclear factor erythroid 2-related factor 2 (Homo sapiens); experiment: Activation of Nrf2 in human HepG2 cells assessed as increase in HO-1 expression level at 20 uM by Western blot analysis; assay type: cell-based; procedure, shortened: as §2
[7] = target: T1, Nuclear factor erythroid 2-related factor 2 (Homo sapiens); experiment: Activation of Nrf2 in human HepG2 cells assessed as increase in GCLC expression level after 3 hrs by Western blot analysis; assay type: cell-based; procedure, shortened: as §2
[8] = target: T1, Nuclear factor erythroid 2-related factor 2 (Homo sapiens); experiment: Activation of Nrf2 in human HepG2 cells assessed as increase in Nrf2 expression level after 3 hrs by Western blot analysis; assay type: cell-based; procedure, shortened: as §2
[9] = target: T1, Nuclear factor erythroid 2-related factor 2 (Homo sapiens); experiment: Activation of Nrf2 in human HepG2 cells assessed as increase in HO-1 expression level after 3 hrs by Western blot analysis; assay type: cell-based; procedure, shortened: as §2
[10] = target: T1, Nuclear factor erythroid 2-related factor 2 (Homo sapiens); experiment: Activation of Nrf2 in human HepG2 cells assessed as increase in GCLM expression level after 3 hrs by Western blot analysis; assay type: cell-based; procedure, shortened: as §2
[11] = Stability of the compound in PBS at 40 uM at pH 7.4 at 25 degC measured for 30 mins by UV-Vis spectrophotometric analysis; assay type: physicochemical; settings: buffer, pH 7.4, 0.5 h
Procedure, shortened: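 Compound at 40 μM in PBS (pH 7.4) at 25 °C. UV-visible absorption spectra recorded every 2 min for 30 min against blanks of solution plus DMSO.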

Stability [11] | SMILES | Activity [1] | Activity (HepG2) | further results
 | COc1cc(/C=C/C(=O)C(C)(C)C(=O)/C=C/c2cc(OC)c(OC)c(OC)c2)cc(OC)c1OC | Active | Non-Toxic | 
 | COc1cccc(OC)c1/C=C/C(=O)C(C)(C)C(=O)/C=C/c1c(OC)cccc1OC | Active | Non-Toxic | 
 | CC(C)(C)c1cc(O)ccc1O |  |  | Activity [2]: Active; Activity [3]: Active; Activity [4]: Active; Activity [5]: Active; Activity [6]: Active
 | CC(C)(C(=O)CCc1ccc(O)c(O)c1)C(=O)CCc1ccc(O)c(O)c1 | Active | Non-Toxic | Activity [7]: inactive; Activity [8]: inactive; Activity [9]: inactive; Activity [10]: inactive
Unstable | CC(C)(C(=O)/C=C/c1ccccc1)C(=O)/C=C/c1ccccc1 | Active | Non-Toxic | Activity [7]: inactive; Activity [8]: inactive; Activity [9]: inactive; Activity [10]: inactive
Stable | COc1cc(/C=C/C(=O)C(C)(C)C(=O)/C=C/c2ccc(O)c(OC)c2)ccc1O | Active | Non-Toxic | 
 | CC(C)(C(=O)/C=C/c1ccccc1O)C(=O)/C=C/c1ccccc1O | Active | Non-Toxic | 
 | COc1ccccc1/C=C/C(=O)C(C)(C)C(=O)/C=C/c1ccccc1OC | Active | Non-Toxic | 
Unstable | COc1cc(/C=C/C(=O)CC(=O)/C=C/c2ccc(O)c(OC)c2)ccc1O [CURCUMIN] | Active | Non-Toxic | 
 | CC(C)(C(=O)/C=C/c1ccccc1C(F)(F)F)C(=O)/C=C/c1ccccc1C(F)(F)F | Active | Non-Toxic | 
 | COc1cccc(/C=C/C(=O)C(C)(C)C(=O)/C=C/c2cccc(OC)c2)c1 | Active | Non-Toxic | 
Unstable | COc1ccc(/C=C/C(=O)C(C)(C)C(=O)/C=C/c2ccc(OC)c(OC)c2)cc1OC | Active | Non-Toxic | 
